Each block holds one molecule with its values, some of them ahead of it. The source made the active and inactive calls. No cut-off for these calls is given here.
How the values were obtained:
[1] = target: T1, Receptor tyrosine-protein kinase erbB-2 (Homo sapiens, UniProt P04626); assay: Inhibition of N-terminus peptide-tagged human recombinant HER2 expressed using baculovirus infection system using [gamma-33P]-ATP preincubated with compound for 5 mins measured after 10 mins by scintillation counting
[2] = target: Dual specificity mitogen-activated protein kinase kinase 1 (Homo sapiens, UniProt Q02750); assay: Inhibition of N-terminus GST -fused MEK1 expressed using baculovirus infection system using [gamma-33P]ATP preincubated with compound for 5 mins measured after 30 mins by scintillation counting
[3] = Metabolic stability in human liver microsomes at 1 umol/L after 20 mins by HPLC analysis; type: ADME, Microsome; conditions: read-out: Stability
[4] = Metabolic stability in mouse liver microsomes at 1 umol/L after 20 mins by HPLC analysis; type: ADME, Microsome; conditions: read-out: Stability
[5] = target: Dual specificity mitogen-activated protein kinase kinase 5 (Homo sapiens, UniProt Q13163); assay: Inhibition of N-terminus FLAG-tagged MEK5 expressed in baculovirus expression system using [gamma-33P]-ATP measured after 30 mins by scintillation counting
[6] = target: Tyrosine-protein kinase CSK (Homo sapiens, UniProt P41240); assay: Inhibition of CSK using ATP preincubated with compound for 5 mins measured after 10 mins
[7] = target: Mast/stem cell growth factor receptor Kit (Homo sapiens, UniProt P10721); assay: Inhibition of c-kit using ATP measured after 20 mins
[8] = target: Insulin-like growth factor 1 receptor (Homo sapiens, UniProt P08069); assay: Inhibition of IGFR1 using ATP measured after 20 mins
[9] = target: Mitogen-activated protein kinase 3 (Homo sapiens, UniProt P27361); assay: Inhibition of N-terminus FLAG-tagged Erk1 expressed in baculovirus expression system using [gamma-33P]-ATP measured after 60 mins by scintillation counting
[10] = target: Tyrosine-protein kinase ZAP-70 (Homo sapiens, UniProt P43403); assay: Inhibition of ZAP70 using ATP measured after 10 mins
CAL-27 = assay: Antitumor activity against human CAL27 cells overexpressing EGFR gene xenografted in nude mouse assessed as tumor growth regression at 100 mg/kg, po BID for 14 days relative to control; type: functional
In short: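 CAL27 human head and neck cancer (EGFR-overexpressing) xenografts in mice were dosed orally at 100 mg/kg. Efficacy was expressed as tumor/control ratio (T/C) against vehicle control.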

BT-474 = assay: Growth inhibition of human BT474 cells overexpressing HER2 gene after 5 days; type: functional; conditions: BT-474, 120 h
[11] = target: Mitogen-activated protein kinase 14 (Homo sapiens, UniProt Q16539); assay: Inhibition of N-terminus FLAG-tagged p38alpha expressed in baculovirus expression system using [gamma-33P]-ATP measured after 60 mins by scintillation counting
[12] = Antitumor activity against human 4-1ST cells overexpressing HER2 gene xenografted in nude mouse assessed as tumor growth regression at 50 mg/kg, po BID for 14 days relative to control; type: functional
In short: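 Oral dosing at 50 mg/kg in mice bearing 4-1ST (HER2-overexpressing) tumor xenografts. Efficacy was expressed as tumor/control ratio (T/C). Significance versus control at day 14 was tested by one-tailed Shirley–Williams test.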

[13] = target: Platelet-derived growth factor receptor beta (Homo sapiens, UniProt P09619); assay: Inhibition of PDGFRbeta using ATP measured after 60 mins
[14] = target: Vascular endothelial growth factor receptor 2 (Homo sapiens, UniProt P35968); assay: Inhibition of N-terminus FLAG-tagged VEGFR2 expressed using baculovirus infection system after 10 mins
[15] = target: Mitogen-activated protein kinase kinase kinase 1 (Homo sapiens, UniProt Q13233); assay: Inhibition of C-terminus FLAG-tagged MEKK1 expressed in baculovirus expression system using [gamma-33P]-ATP measured after 60 mins by scintillation counting
[16] = target: Fibroblast growth factor receptor 3 (Homo sapiens, UniProt P22607); assay: Inhibition of FGFR3 using ATP preincubated with compound for 5 mins measured after 10 mins
[17] = target: Fibroblast growth factor receptor 1 (Homo sapiens, UniProt P11362); assay: Inhibition of FGFR1 using ATP preincubated with compound for 5 mins measured after 10 mins
[18] = target: Cytoplasmic tyrosine-protein kinase BMX (Homo sapiens, UniProt P51813); assay: Inhibition of BMX using ATP measured after 10 mins
[19] = target: Protein kinase C theta type (Homo sapiens, UniProt Q04759); assay: Inhibition of N-terminus FLAG-tagged PKCtheta expressed in baculovirus expression system using [gamma-33P]-ATP measured after 60 mins by scintillation counting
[20] = target: Mitogen-activated protein kinase 8 (Homo sapiens, UniProt P45983); assay: Inhibition of N-terminus FLAG-tagged JNK1 expressed in baculovirus expression system using [gamma-33P]-ATP measured after 60 mins by scintillation counting
[21] = target: Tyrosine-protein kinase Lck (Homo sapiens, UniProt P06239); assay: Inhibition of LCK using ATP preincubated with compound for 5 mins measured after 30 mins
Focal adhesion kinase 1 = Focal adhesion kinase 1 (Homo sapiens, UniProt Q05397); assay: Inhibition of FAK using ATP measured after 60 mins
Angiopoietin-1 receptor = Angiopoietin-1 receptor (Homo sapiens, UniProt Q02763); assay: Inhibition of TIE2 using ATP preincubated with compound for 5 mins measured after 10 mins
[22] = target: Proto-oncogene tyrosine-protein kinase Src (Homo sapiens, UniProt P12931); assay: Inhibition of Src using ATP preincubated with compound for 5 mins measured after 10 mins
[23] = target: Dual specificity protein kinase TTK (Homo sapiens, UniProt P33981); assay: Inhibition of N-terminus FLAG-tagged TTK expressed in baculovirus expression system using [gamma-33P]-ATP measured after 60 mins by scintillation counting
Aurora kinase B = Aurora kinase B (Homo sapiens, UniProt Q96GD4); assay: Inhibition of N-terminal 6xHis tagged Aurora B kinase expressed using baculovirus expression system using [gamma-33P]ATP
[24] = target: T2, Tyrosine-protein kinase Lyn (Homo sapiens, UniProt P07948); assay: Inhibition of Lyn A using ATP preincubated with compound for 5 mins measured after 10 mins
[25] = target: Serine/threonine-protein kinase B-raf (Homo sapiens, UniProt P15056); assay: Inhibition of N-terminus FLAG-tagged B-raf expressed in baculovirus expression system using [gamma-33P]-ATP measured after 60 mins by scintillation counting
CYP3A4 = CYP3A4 (Homo sapiens, UniProt P08684); assay: Inhibition of CYP3A4 at 10 uM after 15 mins; type: ADME
[26] = target: Mitogen-activated protein kinase kinase kinase 5 (Homo sapiens, UniProt Q99683); assay: Inhibition of N-terminus FLAG-tagged ASK1 expressed in baculovirus expression system using [gamma-33P]-ATP measured after 60 mins by scintillation counting
[27] = target: T2, Tyrosine-protein kinase Lyn; assay: Inhibition of Lyn B using ATP preincubated with compound for 5 mins measured after 10 mins
[28] = target: Glycogen synthase kinase-3 beta (Homo sapiens, UniProt P49841); assay: Inhibition of N-terminus FLAG-tagged GSK3beta expressed in baculovirus expression system using [gamma-33P]-ATP measured after 30 mins by scintillation counting
[29] = target: Vascular endothelial growth factor receptor 1 (Homo sapiens, UniProt P17948); assay: Inhibition of VEGFR1 using ATP preincubated with compound for 5 mins measured after 5 mins
[30] = target: Hepatocyte growth factor receptor (Homo sapiens, UniProt P08581); assay: Inhibition of c-Met using ATP preincubated with compound for 5 mins measured after 10 mins
[31] = target: Inhibitor of nuclear factor kappa-B kinase subunit beta (Homo sapiens, UniProt O14920); assay: Inhibition of C-terminus FLAG-tagged IKKbeta expressed in baculovirus expression system using [gamma-33P]-ATP measured after 30 mins by scintillation counting
[32] = target: Receptor tyrosine-protein kinase erbB-4 (Homo sapiens, UniProt Q15303); assay: Inhibition of N-terminus peptide-tagged human recombinant HER4 expressed using baculovirus infection system using [gamma-33P]-ATP preincubated with compound for 5 mins measured after 10 mins by scintillation counting
[33] = target: Platelet-derived growth factor receptor alpha (Homo sapiens, UniProt P16234); assay: Inhibition of PDGFRalpha using ATP measured after 30 mins
[34] = target: Serine/threonine-protein kinase PLK1 (Homo sapiens, UniProt P53350); assay: Inhibition of N-terminus FLAG-tagged PLK1 expressed in baculovirus expression system using [gamma-33P]-ATP measured after 60 mins by scintillation counting
[35] = target: Epidermal growth factor receptor (Homo sapiens, UniProt P00533); assay: Inhibition of N-terminus peptide-tagged human recombinant EGFR expressed using baculovirus infection system using [gamma-33P]-ATP preincubated with compound for 5 mins measured after 10 mins by scintillation counting
[36] = target: T1, Receptor tyrosine-protein kinase erbB-2; assay: Pseudo-irreversible inhibition of N-terminus peptide-tagged human recombinant HER2 expressed using baculovirus infection system using [gamma-33P]-ATP preincubated with compound for 5 mins at 10 times IC50 concentration measured after 10 mins by scintillation counting

T1 sequence (P04626 whole entry, the tested form may be a part): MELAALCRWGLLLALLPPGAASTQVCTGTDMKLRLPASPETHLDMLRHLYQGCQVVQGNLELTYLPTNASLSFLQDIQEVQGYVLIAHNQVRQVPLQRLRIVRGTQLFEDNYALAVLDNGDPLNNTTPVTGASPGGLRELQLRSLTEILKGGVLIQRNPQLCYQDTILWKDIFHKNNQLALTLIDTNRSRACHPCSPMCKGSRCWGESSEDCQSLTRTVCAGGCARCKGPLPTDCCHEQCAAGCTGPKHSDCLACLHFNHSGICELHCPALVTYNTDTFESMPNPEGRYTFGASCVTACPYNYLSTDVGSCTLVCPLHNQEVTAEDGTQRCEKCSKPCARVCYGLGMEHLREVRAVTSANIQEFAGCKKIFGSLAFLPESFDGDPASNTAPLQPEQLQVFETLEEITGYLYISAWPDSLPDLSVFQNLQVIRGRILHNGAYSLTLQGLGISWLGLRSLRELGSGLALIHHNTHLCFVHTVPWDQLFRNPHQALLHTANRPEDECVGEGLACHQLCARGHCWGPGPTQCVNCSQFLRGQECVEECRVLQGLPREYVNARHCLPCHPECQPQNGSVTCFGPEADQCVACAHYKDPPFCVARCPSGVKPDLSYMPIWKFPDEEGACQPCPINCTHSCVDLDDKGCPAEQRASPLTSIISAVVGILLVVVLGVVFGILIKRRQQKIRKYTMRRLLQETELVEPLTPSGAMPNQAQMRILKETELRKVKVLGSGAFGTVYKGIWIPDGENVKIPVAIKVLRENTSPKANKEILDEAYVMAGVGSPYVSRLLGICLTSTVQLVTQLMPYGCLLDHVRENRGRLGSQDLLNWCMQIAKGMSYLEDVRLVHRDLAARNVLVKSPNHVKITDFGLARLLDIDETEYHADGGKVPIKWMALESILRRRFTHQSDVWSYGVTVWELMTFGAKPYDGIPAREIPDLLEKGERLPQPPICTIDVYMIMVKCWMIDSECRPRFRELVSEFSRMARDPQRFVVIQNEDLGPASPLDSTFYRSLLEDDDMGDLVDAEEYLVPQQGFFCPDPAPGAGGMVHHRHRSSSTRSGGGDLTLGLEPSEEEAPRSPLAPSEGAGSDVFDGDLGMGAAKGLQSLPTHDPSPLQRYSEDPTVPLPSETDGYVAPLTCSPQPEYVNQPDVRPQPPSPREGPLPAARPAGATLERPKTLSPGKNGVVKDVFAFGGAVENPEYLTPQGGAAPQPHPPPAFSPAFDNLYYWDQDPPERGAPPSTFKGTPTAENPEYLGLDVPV
Sequence of CYP3A4 (P08684 whole entry): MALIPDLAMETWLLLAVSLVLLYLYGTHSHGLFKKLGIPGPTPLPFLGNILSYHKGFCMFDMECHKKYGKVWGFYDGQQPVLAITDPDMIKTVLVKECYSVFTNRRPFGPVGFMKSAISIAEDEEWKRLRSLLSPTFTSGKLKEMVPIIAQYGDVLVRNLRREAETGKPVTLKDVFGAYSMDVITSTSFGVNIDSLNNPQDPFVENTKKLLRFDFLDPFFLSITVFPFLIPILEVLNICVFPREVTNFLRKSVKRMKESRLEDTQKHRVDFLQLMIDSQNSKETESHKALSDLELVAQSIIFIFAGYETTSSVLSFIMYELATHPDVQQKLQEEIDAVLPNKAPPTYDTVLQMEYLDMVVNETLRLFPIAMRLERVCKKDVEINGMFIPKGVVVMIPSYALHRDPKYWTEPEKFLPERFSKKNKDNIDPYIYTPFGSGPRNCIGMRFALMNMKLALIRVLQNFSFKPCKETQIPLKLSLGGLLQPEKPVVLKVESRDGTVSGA
Sequence of Epidermal growth factor receptor (P00533 whole entry): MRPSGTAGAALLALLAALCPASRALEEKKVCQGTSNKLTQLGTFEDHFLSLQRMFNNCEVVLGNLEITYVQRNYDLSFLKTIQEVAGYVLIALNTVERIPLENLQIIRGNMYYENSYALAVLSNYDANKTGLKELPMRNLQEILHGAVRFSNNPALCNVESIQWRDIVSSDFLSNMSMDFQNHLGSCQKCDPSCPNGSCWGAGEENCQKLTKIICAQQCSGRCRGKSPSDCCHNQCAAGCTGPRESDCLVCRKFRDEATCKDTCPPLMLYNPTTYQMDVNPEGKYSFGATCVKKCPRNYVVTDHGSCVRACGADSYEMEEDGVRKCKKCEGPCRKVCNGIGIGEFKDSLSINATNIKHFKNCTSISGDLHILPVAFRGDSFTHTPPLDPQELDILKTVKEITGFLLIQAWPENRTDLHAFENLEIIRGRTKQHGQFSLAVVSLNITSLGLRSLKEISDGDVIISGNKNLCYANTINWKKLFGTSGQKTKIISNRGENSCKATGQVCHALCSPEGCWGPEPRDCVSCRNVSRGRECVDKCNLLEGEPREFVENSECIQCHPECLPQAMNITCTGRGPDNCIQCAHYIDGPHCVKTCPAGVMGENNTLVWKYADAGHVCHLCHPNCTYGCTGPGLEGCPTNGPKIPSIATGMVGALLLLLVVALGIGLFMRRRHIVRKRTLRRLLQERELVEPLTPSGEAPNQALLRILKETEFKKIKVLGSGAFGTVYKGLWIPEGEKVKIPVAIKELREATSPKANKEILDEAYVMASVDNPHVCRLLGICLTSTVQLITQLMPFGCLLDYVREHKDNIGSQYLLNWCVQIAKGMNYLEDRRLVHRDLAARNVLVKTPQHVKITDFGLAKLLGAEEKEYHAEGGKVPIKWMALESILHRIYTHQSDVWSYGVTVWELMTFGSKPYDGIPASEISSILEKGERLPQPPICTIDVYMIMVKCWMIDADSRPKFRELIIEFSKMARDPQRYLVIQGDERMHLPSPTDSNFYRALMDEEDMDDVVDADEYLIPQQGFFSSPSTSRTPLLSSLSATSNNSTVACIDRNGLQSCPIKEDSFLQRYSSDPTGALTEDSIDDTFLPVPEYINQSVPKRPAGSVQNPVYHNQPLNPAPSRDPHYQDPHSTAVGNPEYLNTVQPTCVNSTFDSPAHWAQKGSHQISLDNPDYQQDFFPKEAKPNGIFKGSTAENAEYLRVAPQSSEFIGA
T2 sequence (P07948 whole entry): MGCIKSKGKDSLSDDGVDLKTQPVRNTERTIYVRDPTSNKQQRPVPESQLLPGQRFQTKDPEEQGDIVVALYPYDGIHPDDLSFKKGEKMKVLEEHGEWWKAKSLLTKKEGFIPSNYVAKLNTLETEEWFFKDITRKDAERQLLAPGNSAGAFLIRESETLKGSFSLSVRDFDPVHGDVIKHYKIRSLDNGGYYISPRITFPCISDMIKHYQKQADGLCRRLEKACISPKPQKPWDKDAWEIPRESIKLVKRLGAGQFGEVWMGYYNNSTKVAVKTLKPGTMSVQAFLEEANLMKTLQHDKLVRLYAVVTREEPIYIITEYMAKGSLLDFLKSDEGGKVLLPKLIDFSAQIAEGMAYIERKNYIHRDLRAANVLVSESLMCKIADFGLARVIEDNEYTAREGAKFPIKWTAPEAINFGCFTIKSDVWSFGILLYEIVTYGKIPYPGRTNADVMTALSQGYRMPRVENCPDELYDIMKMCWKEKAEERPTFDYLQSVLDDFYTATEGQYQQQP
Sequence of Focal adhesion kinase 1 (Q05397 whole entry): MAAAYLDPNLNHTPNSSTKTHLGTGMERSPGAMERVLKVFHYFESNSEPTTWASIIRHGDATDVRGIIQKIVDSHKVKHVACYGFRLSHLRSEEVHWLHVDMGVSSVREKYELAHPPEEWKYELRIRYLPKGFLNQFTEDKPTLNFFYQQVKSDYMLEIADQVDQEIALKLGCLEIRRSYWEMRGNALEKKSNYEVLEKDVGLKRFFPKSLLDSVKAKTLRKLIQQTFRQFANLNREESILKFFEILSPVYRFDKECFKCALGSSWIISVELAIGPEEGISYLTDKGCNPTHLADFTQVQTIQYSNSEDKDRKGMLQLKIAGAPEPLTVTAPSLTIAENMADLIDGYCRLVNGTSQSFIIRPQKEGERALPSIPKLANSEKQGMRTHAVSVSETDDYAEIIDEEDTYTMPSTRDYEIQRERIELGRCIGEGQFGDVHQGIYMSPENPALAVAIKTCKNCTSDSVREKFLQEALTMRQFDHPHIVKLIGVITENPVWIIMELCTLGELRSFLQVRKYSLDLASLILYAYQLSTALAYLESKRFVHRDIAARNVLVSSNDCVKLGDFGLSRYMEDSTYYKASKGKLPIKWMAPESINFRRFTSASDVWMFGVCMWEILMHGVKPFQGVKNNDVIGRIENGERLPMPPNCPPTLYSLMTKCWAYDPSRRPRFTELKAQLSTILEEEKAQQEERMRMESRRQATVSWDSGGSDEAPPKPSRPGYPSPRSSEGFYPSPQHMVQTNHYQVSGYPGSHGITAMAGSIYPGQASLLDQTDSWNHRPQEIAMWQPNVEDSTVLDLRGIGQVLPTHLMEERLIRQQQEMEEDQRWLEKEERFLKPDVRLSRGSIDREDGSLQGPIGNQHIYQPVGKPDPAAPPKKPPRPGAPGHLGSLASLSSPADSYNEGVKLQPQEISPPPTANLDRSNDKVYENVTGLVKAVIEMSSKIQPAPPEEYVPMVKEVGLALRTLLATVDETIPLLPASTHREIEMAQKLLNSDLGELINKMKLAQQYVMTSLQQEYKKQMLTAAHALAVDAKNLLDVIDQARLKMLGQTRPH
Sequence of Proto-oncogene tyrosine-protein kinase Src (P12931 2-536 limits assumed): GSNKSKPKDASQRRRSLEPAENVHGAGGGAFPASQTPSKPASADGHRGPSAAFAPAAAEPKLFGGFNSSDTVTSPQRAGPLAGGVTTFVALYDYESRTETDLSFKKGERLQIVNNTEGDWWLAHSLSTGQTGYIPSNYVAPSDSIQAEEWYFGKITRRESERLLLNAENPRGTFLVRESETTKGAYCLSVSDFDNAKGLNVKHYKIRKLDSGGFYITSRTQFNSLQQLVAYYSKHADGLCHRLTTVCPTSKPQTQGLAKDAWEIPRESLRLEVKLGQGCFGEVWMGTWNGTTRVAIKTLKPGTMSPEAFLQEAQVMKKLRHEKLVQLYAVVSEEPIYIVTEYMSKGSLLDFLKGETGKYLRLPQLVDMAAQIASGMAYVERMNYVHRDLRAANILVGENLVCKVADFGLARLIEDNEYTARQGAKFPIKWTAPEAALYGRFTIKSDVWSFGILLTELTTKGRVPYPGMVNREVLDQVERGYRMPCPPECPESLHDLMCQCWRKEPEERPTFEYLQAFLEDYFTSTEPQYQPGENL

IC50 [1]: 0.00098 µM | IC50 [2]: 2.1 µM | microsomal CLint at 1 µM [3]: 88 µL/min/mg | microsomal CLint at 1 µM [4]: 77 µL/min/mg | IC50 [5]: > 10 µM | IC50 [6]: 3.9 µM | IC50 [7]: > 10 µM | IC50 [8]: > 10 µM | IC50 [9]: > 10 µM | IC50 [10]: > 10 µM | GI50 (BT-474): 0.002 µM | IC50 [11]: > 10 µM | IC50 [13]: > 10 µM | IC50 [14]: > 10 µM | IC50 [15]: > 10 µM | IC50 [16]: > 10 µM | IC50 [17]: > 10 µM | IC50 [18]: > 10 µM | IC50 [19]: > 10 µM | IC50 [20]: > 10 µM | IC50 [21]: 1.7 µM | IC50 (Focal adhesion kinase 1): > 10 µM | IC50 (Angiopoietin-1 receptor): 3.2 µM | IC50 [22]: 8.4 µM | IC50 [23]: > 10 µM | IC50 (Aurora kinase B): > 10 µM | IC50 [24]: 7.1 µM | IC50 [25]: > 10 µM | inhibition at 0.25 h, 10 µM (CYP3A4): 21.2% | IC50 [26]: > 10 µM | IC50 [27]: 3 µM | IC50 [28]: > 10 µM | IC50 [29]: > 10 µM | IC50 [30]: 1.8 µM | IC50 [31]: > 10 µM | IC50 [32]: 0.079 µM | IC50 [33]: > 10 µM | IC50 [34]: > 10 µM
SMILES: CC(C)(N)C(=O)NCCn1ccc2ncnc(Nc3ccc(Oc4cccc5sncc45)c(Cl)c3)c21
T/C (CAL-27): -30% | T/C [12]: -23%

IC50 [1]: 0.0021 µM | microsomal CLint at 1 µM [3]: 129 µL/min/mg | microsomal CLint at 1 µM [4]: 142 µL/min/mg | IC50 [35]: 0.0041 µM | GI50 (BT-474): 0.0036 µM | inhibition [36]: Active | inhibition at 0.25 h, 10 µM (CYP3A4): 47.2%
SMILES: OCCn1ccc2ncnc(Nc3ccc(Oc4cccc5sncc45)c(Cl)c3)c21

IC50 [1]: 0.0061 µM | microsomal CLint at 1 µM [3]: 94 µL/min/mg | microsomal CLint at 1 µM [4]: 108 µL/min/mg | IC50 [35]: 0.021 µM | GI50 (BT-474): 0.0092 µM | inhibition at 0.25 h, 10 µM (CYP3A4): 33.5%
SMILES: CC(C)(C)C(=O)NCCn1ccc2ncnc(Nc3ccc(Oc4cccc5sncc45)c(Cl)c3)c21

From ChEMBL document CHEMBL2046372, “Design and synthesis of pyrrolo[3,2-d]pyrimidine human epidermal growth factor receptor 2 (HER2)/epidermal growth factor receptor (EGFR) dual inhibitors: exploration of novel back-pocket binders” (J Med Chem, 2012)
